From article PMC9401565 (Clinical Cancer Research, 2021)
Where two headings read alike, the source gives them in different places. Blank lines part the entries; values can stand above or below the compound they belong to.

Columns and labels:
[1] = test system: REC-BTK^wt (REC-1) cells; assay: CellTiter-Glo viability assay; type: cell-based; settings: Homo sapiens, Rec1, 72 h
[2] = test system: 10 parental B-NHL cell lines; assay: CellTiter-Glo viability assay, mean over cell line panel; type: cell-based; settings: 72 h, read-out: mean GI50
[3] = biological target: BTK^wt (Homo sapiens, UniProt Q06187); assay: BTK kinase activity assay, 33P-ATP filtration; type: biochemical
Sequence of BTK^wt (Q06187 whole entry): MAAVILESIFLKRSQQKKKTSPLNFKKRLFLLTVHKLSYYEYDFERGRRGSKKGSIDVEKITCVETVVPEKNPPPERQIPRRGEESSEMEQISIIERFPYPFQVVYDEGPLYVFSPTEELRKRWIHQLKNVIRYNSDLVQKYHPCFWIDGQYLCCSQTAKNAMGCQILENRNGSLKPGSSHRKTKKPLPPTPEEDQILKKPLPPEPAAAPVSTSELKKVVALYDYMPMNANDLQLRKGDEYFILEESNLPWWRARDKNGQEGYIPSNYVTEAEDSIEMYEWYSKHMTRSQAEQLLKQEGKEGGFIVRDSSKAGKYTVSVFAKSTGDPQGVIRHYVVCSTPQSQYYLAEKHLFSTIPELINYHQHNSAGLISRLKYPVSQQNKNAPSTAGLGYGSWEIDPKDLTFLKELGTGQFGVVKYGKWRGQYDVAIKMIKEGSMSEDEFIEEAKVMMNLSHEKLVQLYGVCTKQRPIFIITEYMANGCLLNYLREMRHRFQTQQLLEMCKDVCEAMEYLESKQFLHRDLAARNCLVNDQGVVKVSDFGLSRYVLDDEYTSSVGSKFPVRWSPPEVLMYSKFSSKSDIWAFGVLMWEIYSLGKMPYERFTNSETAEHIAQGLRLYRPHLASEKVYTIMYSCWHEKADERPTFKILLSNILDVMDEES

[4] = test system: REC-BTK^KO cells; assay: CellTiter-Glo viability assay; type: cell-based
[5] = PK analysis, TG-1701 plasma concentrations; type: in vivo, human; settings: patients, from 100 to 300 mg
[6] = test system: BTK and AKT phosphorylation; assay: MINO xenograft, intratumor BCR-related kinases by Western blot; type: in vivo, nude mice; settings: single oral gavage 50 mg/kg
Procedure, shortened: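 Nude mice aged 6–7 weeks were implanted subcutaneously with 5 × 10^6 MINO cells. Dosing was oral once tumors reached 100–200 mm3. Tumor protein extracts were immunoblotted for BCR-related kinases. Densitometry was normalized to GAPDH or tubulin and referred to the control sample.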

[7] = test system: CLL, MCL, WM; settings: cited from earlier work; for preliminary overall response rate (ORR): 200 mg daily monotherapy, median follow-up 7 months ref 17
[8] = test system: MINO MCL xenograft; assay: MINO MCL xenograft model, tumor growth inhibition; type: in vivo, nude mice; settings: orally, twice a day, 16-day treatment
[9] = test system: UPN-IbruR MCL xenograft; assay: UPN-IbruR xenograft model, tumor growth; type: in vivo, CB17-SCID mice; settings: 25 mg/kg, every day, 17 days
Procedure, shortened: (§1)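 CB17-SCID mice were inoculated subcutaneously with […] REC-1GFP+Luc+ or UPN-IbruR cells. Tumor growth and vital parameters were monitored. Mice received oral test compound at 25 mg/kg daily or vehicle for 17 days. Endpoint tumor burden was read by bioluminescence for REC-1 and by caliper for UPN-IbruR. TGI was calculated versus vehicle.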

[10] = biological target: T1, BTK (Homo sapiens, UniProt Q06187); assay: BTK occupancy in patient PBMC lysates; type: in vivo; settings: 6 patients with CLL, 4 hours after treatment
T1 sequence (Q06187 whole entry): as above

[11] = test system: BCR pathway in DoHH-2 cells; assay: BCR downstream signaling in IgM-stimulated cells, Western blot; type: cell-based; settings: IgM-stimulated DoHH-2
[12] = biological target: T1, BTK; assay: KINOMEscan quantitative binding assay
[13] = test system: REC-BTK^C481S cells; assay: CellTiter-Glo viability assay; type: cell-based; settings: REC-1–BTK^C481S
[14] = biological target: T2, TXK (Homo sapiens, UniProt P42681); assay: KINOMEscan quantitative binding assay
T2 sequence (P42681 1-527): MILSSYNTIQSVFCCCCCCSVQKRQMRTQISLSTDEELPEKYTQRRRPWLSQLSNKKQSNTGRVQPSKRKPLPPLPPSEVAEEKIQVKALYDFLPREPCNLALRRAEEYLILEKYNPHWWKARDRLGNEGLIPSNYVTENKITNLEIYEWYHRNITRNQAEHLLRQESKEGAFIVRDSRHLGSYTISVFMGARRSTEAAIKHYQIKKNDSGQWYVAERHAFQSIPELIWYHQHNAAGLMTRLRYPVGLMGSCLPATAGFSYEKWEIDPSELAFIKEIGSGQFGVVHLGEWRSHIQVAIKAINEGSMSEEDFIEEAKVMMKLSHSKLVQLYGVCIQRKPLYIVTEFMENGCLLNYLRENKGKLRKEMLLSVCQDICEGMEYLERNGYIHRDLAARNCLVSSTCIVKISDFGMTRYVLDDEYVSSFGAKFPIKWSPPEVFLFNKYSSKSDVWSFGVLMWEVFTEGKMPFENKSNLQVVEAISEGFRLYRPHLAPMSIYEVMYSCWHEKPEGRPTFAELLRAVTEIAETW

[15] = test system: REC-1^GFP+LUC+ MCL xenograft; assay: REC-1 xenograft model, tumor growth inhibition; type: in vivo, CB17-SCID mice; settings: 25 mg/kg, every day, 17-day dosing
Procedure, shortened: as §1

[16] = test system: p-BTK, MYC, YES1; assay: Immunoblot of p-BTK, Ikaros, MYC and YES1 in PBMC lysates of patients with CLL; type: in vivo, human; settings: early-responder patients, 4 hours posttreatment
[17] = biological target: JAK3 (Homo sapiens, UniProt P52333); assay: KINOMEscan quantitative binding assay
Sequence of JAK3 (P52333 781-1124 limits assumed): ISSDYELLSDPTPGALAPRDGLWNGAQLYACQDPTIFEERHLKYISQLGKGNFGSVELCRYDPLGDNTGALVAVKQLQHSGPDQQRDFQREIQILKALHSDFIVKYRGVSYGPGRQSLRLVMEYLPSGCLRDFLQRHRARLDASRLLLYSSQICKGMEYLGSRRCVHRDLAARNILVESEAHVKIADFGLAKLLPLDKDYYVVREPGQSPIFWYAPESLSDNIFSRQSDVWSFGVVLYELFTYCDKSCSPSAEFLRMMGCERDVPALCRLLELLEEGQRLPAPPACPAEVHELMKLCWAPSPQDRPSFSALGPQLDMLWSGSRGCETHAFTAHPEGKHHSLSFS

[18] = test system: phosphopeptides in PBMC; type: in vivo, human; settings: early-responder patients, 4-hour postdose
[19] = test system: CLL; assay: Phase I trial NCT03671590, clinical outcome of 6 patients with CLL; type: in vivo, human
Procedure, shortened: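 Relapsed/refractory CLL patients in trial NCT03671590 took oral test compound once daily (200, 300 or 400 mg) until progression or intolerable toxicity. ALC was recorded on day 1. CLL cell percentage was derived from ALC against the upper normal limit. Best tumor reduction was assessed at C3D1 and graded as partial response or stable disease.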

[20] = test system: MCL cell lines; assay: CellTiter-Glo viability assay, mean over MCL cell lines; type: cell-based; settings: 72 h, read-out: mean GI50
[21] = biological target: BTK^C481S (Homo sapiens, UniProt Q06187, C481S); assay: BTK kinase activity assay, 33P-ATP filtration; type: biochemical; settings: BTK^C481S vs BTK^wt
Sequence of BTK^C481S (Q06187 whole entry C481S): as the sequence (Q06187 whole entry) above, with C481S counted along it

EC50 [3]: 0.0067 µM
BTK occupancy [10]: Near-complete BTK occupancy
Kd [12]: 0.003 µM
Kd fold higher than that of ibrutinib [14]: 68 fold
Kd fold higher than that of ibrutinib [17]: > 94 fold
fold decrease in inhibitory kinase activity [21]: 54.8 fold
SMILES: CC#CC(=O)N1CC[C@@H](n2cc(-c3ccc(Oc4c(F)cccc4F)cc3)c3c(N)n[nH]c(=O)c32)C1 [TG-1701]
GI50 [1]: 3.83 µM
GI50 [2]: 6.4 µM
sensitivity of REC-BTK^KO cells [4]: refractory
dose dependence of Cmax and AUC0–8 hours [5]: approximately dose-proportional increases
duration of BTK and AKT dephosphorylation in tumor [6]: at least 24 hours
earliest time of AKT dephosphorylation in tumor [6]: 4 h
earliest time of BTK dephosphorylation in tumor [6]: 2 h
preliminary overall response rate (ORR) ([7]; CLL): 95%
preliminary overall response rate (ORR) ([7]; MCL): 50%
complete responses (CR) ([7]; TG-1701 monotherapy ref 17): No complete responses (CR) are confirmed
preliminary overall response rate (ORR) ([7]; WM): 95%
TGI ([8]; 25 mg/kg): 56%
TGI ([8]; 50 mg/kg): 72%
TGI ([8]; 100 mg/kg): 78%
sensitivity of UPN-IbruR tumors [9]: almost insensitive
concentration of maximal effects on BCR downstream signaling [11]: 100 nmol/L
fold less sensitive compared with parental REC-1 cells [13]: 2.8 fold
tumor TGI versus vehicle [15]: 53%
downregulation of MYC protein [16]: 48%
downregulation of p-BTK protein [16]: 70%
increase of YES1 levels [16]: ~5 fold
phosphorylation of Ikaros p-Ser442/445 upon treatment [18]: totally dephosphorylated
Clinical outcome (% reduction) ([19]; patient AII-0011, 400–300 mg daily): 87%
Clinical outcome (% reduction) ([19]; patient AIJ-0001, 200 mg daily): 38%
Clinical outcome ([19]; patient AIJ-0005, 300 mg daily): SD-PR
Clinical outcome (% reduction) ([19]; patient AIJ-0005, 300 mg daily): 56%
Clinical outcome (% reduction) ([19]; patient AIJ-0015, 400 mg daily): 86%
Clinical outcome ([19]; patient AIK-0003, 200 mg daily): SD (lymphocytosis)
GI50 [20]: 4.3 µM

SMILES: C=CC(=O)N1CCC[C@@H](n2nc(-c3ccc(Oc4ccccc4)cc3)c3c(N)ncnc32)C1 [ibrutinib, reference compound]
GI50 [1]: 5.82 µM
GI50 [2]: 14.1 µM
sensitivity of REC-BTK^KO cells [4]: refractory
concentration of maximal effects on BCR downstream signaling [11]: 10 nmol/L
GI50 [20]: 10.8 µM
